Screening results (PubChem BioAssay)
An excerpt weighted towards active compounds, which were near 1.5% of everything screened.
CSN deneddyl inh: blocks human CSN-mediated cullin deneddylation; AID 651999; Q92905; inhibition, % at 12.5 µM; 360,000 tested, 0.38% active; Purified CSN, SCF-Nedd8-OG deneddylation, fluorescence polarization;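 active = pattern-corrected inhibition above about 35%, with an unprinted fluorescence ratio check between 0.5 and 1.5, limit read from the data, passing the limit was not always enough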;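 also: 0% = enzyme with substrate and 100% = substrate without enzyme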
Target sequence (Q92905 whole entry, looked up, one chain of several): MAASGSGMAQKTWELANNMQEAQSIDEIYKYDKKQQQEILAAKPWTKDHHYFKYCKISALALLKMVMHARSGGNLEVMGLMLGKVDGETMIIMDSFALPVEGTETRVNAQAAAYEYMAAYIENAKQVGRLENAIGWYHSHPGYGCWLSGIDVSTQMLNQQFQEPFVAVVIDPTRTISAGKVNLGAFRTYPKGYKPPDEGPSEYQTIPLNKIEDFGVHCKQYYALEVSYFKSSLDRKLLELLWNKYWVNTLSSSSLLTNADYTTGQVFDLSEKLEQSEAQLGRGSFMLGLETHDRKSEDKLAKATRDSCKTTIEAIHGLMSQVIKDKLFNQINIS
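Assay system: HEK293T-derived human Csn5 enzyme; quantity: 0.24 nM enzyme; medium: Tris/NaCl/DTT buffer, pH 7.5; also added: substrate SCFSkp2-Nedd8OG, 10 nM; doses: 12.5 µM compound; schedule: 90 min reaction at room temperature; signal: FP; read-out: % inhibition of substrate cleavage by Csn5; benchmarks: substrate-only high control, full reaction low control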
TPT1 inhibitor: C. albicans TPT1 enzyme inhibition; inhibition, % at 5 µM; 300,000 tested, 0.81% active; recombinant caTPT1, FP RNA substrate dephosphorylation;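 active = inhibition above the mean of all tested compounds plus 3 SD, set per screening campaign, cut at about 24% in these data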;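 also: plate controls were DMSO alone for no effect and ferristatin control at 100 nM for full effect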
HNF4A DNA FP: change in binding of human HNF4 alpha to DNA; 360,000 tested, 0.3% active; HNF4a-FITC DNA binding, fluorescence polarization, 1 h; activity change, % at 10 µM; P41235; in the data active = activity change above about 30%, passing the limit was not always enough
Rpn11 inh: inhibitors of human proteasome Rpn11 | inhibition, % at 20 µM | 360,000 tested, 0.59% active | human 26S proteasome, Ub4-pepOG fluorescence polarization; 20S core pre-blocked with epoxomicin | O00487;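 active = inhibition at 20 µM, scaled to each plate's controls, above about 33%, limit read from the data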
Target sequence (O00487 whole entry, looked up): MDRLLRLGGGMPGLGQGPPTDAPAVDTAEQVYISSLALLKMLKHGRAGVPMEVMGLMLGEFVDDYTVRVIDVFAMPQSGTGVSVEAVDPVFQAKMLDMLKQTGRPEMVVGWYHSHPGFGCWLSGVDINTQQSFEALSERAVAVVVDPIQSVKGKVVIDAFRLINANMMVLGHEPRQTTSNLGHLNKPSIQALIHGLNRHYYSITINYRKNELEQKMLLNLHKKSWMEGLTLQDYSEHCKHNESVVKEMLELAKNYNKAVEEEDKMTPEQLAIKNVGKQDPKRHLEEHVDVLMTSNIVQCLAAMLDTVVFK
TPT1 inh confirm: confirmation of Candida albicans TPT1 inhibitors; shares compounds with TPT1 inhibitor; recombinant caTPT1, fluorescence polarization, RNase T1 coupled; inhibition, % at 5 µM; 2,400 tested, 74% active;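 active = inhibition above the primary screen limit, the mean inhibition of all tested compounds plus 3 SD, cut at about 25% in these data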
RNase T1 counter: RNase T1 inhibition in TPT1 counter-screen; RNase T1 cleavage, fluorescence polarization, 1536-well; 2,400 tested, 83% active; inhibition, % at 5 µM; shares compounds with TPT1 inhibitor;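 active = inhibition above the solvent-only control well mean plus 3 SD, limit set per screening run, cut at about 23% in these data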;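 also: plate controls were DMSO wells with enzyme for no effect and wells without RNase T1 for full effect; inhibitors block cleavage so intact labeled substrate keeps polarization high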
* marks the source's active call; other numbers are inactive results; nt = not tested or not shown; + = active, no number.

SMILES | CSN deneddyl inh | TPT1 inhibitor | HNF4A DNA FP | Rpn11 inh | TPT1 inh confirm | RNase T1 counter
Nc1cccc2c1C(=O)N(C(=O)c1ccco1)C2=O | 2 | -12 | -3 | -2 | nt | nt
CN(C)CCNC(=O)/C(=C/c1ccc(-c2ccc(Cl)cc2)o1)NC(=O)c1ccccc1 | -10 | 41* | -2 | -10 | 8 | 12
COc1cccc(/C=C/C(=O)c2c(O)cc(C)oc2=O)c1O | 4 | 33* | -2 | 1 | 2 | 7
O=[N+]([O-])c1ccc(C[n+]2cccc3ccccc32)cc1 | 17 | 56* | 4 | nt | 27* | 36*
Cc1cc(C(=O)OCC(=O)c2ccc(Br)s2)c(C)o1 | nt | 30* | nt | nt | 6 | 10
COc1ccc(-n2cc3c(-c4cccc(Br)c4)nnc(C)c3n2)cc1 | -57 | 1 | 133 | nt | nt | nt
Cn1c(=O)oc2cc(S(=O)(=O)N3CCCC3)ccc21 | 5 | 1 | 4 | -11 | nt | nt
COC(=O)Cn1c(CN2CCN(c3ccc(F)cc3)CC2)nc2c1c(=O)n(C)c(=O)n2C | -4 | 90* | 1 | 0 | 1 | 8
COc1ccc(C(=O)N/N=C/c2c[nH]c3ccccc23)cc1 | 1 | 2 | -1 | -6 | nt | nt
C/C(=N/NC(N)=S)c1cc2ccc(O)cc2oc1=O | 71 | 25* | 86 | nt | 90* | 97*
C=CCN1C(=O)C(O)(CC(=O)c2ccc(-n3cccc3)cc2)c2ccccc21 (centres undefined) | -4 | -2 | 8 | 1 | nt | nt
C[C@@H]1CN([C@H](C)CO)C(=O)CCCn2cc(nn2)CO[C@H]1CN(C)C(=O)Nc1cccc(C(F)(F)F)c1 | 2 | nt | -1 | -4 | nt | nt
Cc1c(N=N/C(C(=O)Nc2ccccc2)=C(/O)c2ccccc2)c(=O)n(-c2ccccc2)n1C | 5 | 55* | 22 | 29 | 54* | 67*
COc1ccccc1N1CCN(C(=O)c2ccc3c(c2)NC(=O)C(CSCc2ccccc2C)N3)CC1 (centres undefined) | nt | 75* | nt | nt | 15 | 26*
Nc1ccc2c(c1)CCC2=O | 3 | 24* | 11 | 23 | 18 | 28*
CCc1nnc(NC(=O)CSc2sc3c(O)cc(=O)[nH]c3c2C#N)s1 | 30 | 49* | -35 | 61* | 14 | 18
CCCCCCN1C[C@@H](O)[C@H](n2cc(C3CC3)nn2)C[C@@H]1c1ccc(Cl)cc1 | 3 | nt | 4 | -2 | nt | nt
C[n+]1c(-c2ccccc2)cc2c(=Cc3ccccc3)c3ccccc3n21 | 1 | nt | 3 | 10 | nt | nt
CCOC(=O)/C(=C\C=C1/Sc2ccccc2N1CC)C(C)=O | 77 | 186* | 180 | nt | 196* | 176*
Cc1cc2ncc(C(N)=O)cn2n1 | -8 | 83* | 4 | -6 | 7 | 11
Cc1csc(Nc2ccccc2)n1 | 4 | + | 2 | 2 | 3 | 9
COc1cc(/C=C2\C(=O)N(C)C(=S)N2C)ccc1O | 8 | 9 | 6 | 30 | nt | nt
COC(=O)CCCn1cc(CN2CC(N3CCN(CCN(C)C)CC3)CS2(=O)=O)nn1 (centres undefined) | -5 | nt | -3 | nt | nt | nt
O=c1c2ccccc2sn1-c1ccc(F)cc1 | 7 | nt | 5 | -5 | nt | nt
Nc1c(Cl)cc2c(c1Oc1ccccc1)C(=O)c1ccccc1C2=O | 11 | 25* | 23 | 16 | 30* | 41*
SMILES | CSN deneddyl inh | TPT1 inhibitor | HNF4A DNA FP | Rpn11 inh | TPT1 inh confirm | RNase T1 counter
N#Cc1c(-c2ccccc2)nc(SCC(=O)Nc2ccc(OC(F)(F)Cl)cc2)[nH]c1=O | 5 | 1 | 0 | 18 | nt | nt
CCOC(=O)c1sc(NCc2ccco2)c(-c2nc3ccccc3s2)c1N | 13 | 26* | 14 | 27 | 28* | 39*
CC(C)(C)CC(=O)Nc1nn[nH]n1 | -6 | 27* | 1 | -2 | 6 | 10
Cc1ccc(S(=O)(=O)N2C[C@H]3C(=O)C[C@@H](c4ccccc4)N(S(=O)(=O)c4ccc(C)cc4)[C@H]3C[C@H]2c2ccc(Cl)cc2)cc1 | 0 | nt | -2 | 1 | nt | nt
N#C/C(=C/c1ccc(N2CCOCC2)o1)c1ccc(Cl)cc1 | 8 | 163* | 138 | nt | 165* | 155*
c1ccc(-c2ccc(-c3ccccn3)s2)nc1 | 3 | 4 | 0 | -2 | nt | nt
COCCNC(=S)N1CCC2CC1c1c(Cl)cccc12 (centres undefined) | 1 | nt | 8 | 0 | nt | nt
CCN(Cc1ccccc1)N=Nc1ccccc1 | -1 | nt | -3 | -1 | nt | nt
Cc1ccc2cccc(CC(=O)NN)c2c1 | 1 | nt | -4 | 6 | nt | nt
COc1cc(/C=C2/C(=O)ON=C2c2ccccc2)ccc1O | 9 | 4 | 0 | 0 | nt | nt
Cn1c(=O)oc2cc(S(=O)(=O)N3CCCCC3)ccc21 | -5 | -2 | 2 | -2 | nt | nt
N#Cc1cnc(SCCc2ccccc2)nc1N | 7 | 39* | 17 | 33 | 32* | 42*
CC(OC(=O)[C@@H](NC(=O)OCc1ccccc1)C(C)C)C(=O)Nc1ccc(N2CCOCC2)cc1 (some centres undefined) | 0 | nt | 5 | 0 | nt | nt
CCc1nc2ccc(C(=O)NCCCN3CCCC3=O)cn2c1N(C)Cc1ccc(OC)cc1 | 3 | nt | -3 | -1 | nt | nt
Cc1c(-n2cc(C(=O)c3cc(Br)ccc3O)cc(C#N)c2=O)c(=O)n(-c2ccccc2)n1C | 15 | 37* | 17 | 39 | 24* | 32*
Nc1c(C=C2C=CC(=O)C=C2)c(=O)nc2sc(CC(=O)N3CCCCC3)nn12 | 0 | -2 | -4 | 11 | nt | nt
COc1ccc(NC(=O)N(C)C[C@H]2OCc3cn(nn3)CCCC(=O)N([C@@H](C)CO)C[C@@H]2C)cc1 | 1 | nt | 2 | -2 | nt | nt
CCOc1ccc(C(=O)C2CCN(C(=O)c3ccccc3C(=O)O)CC2)cc1 | -1 | -1 | -1 | 0 | nt | nt
CCN(CC)c1ccc2c(c1)OC(N)=C(C#N)C2c1cccnc1 (centres undefined) | 71 | 71* | 78 | nt | 57* | 64*
C=CC(C)N1C(=O)S/C(=C\c2ccc(N3CCOCC3)cc2C)C1=O (centres undefined) | 7 | 32* | 17 | -28 | 57* | 64*
Cc1ccc(N/C=C/C(=O)c2cccs2)cc1C | -3 | 3 | 1 | 4 | nt | nt
COc1ccc(-c2nc3ccc(C)cn3c2CC2CCCCC2)cc1OC | 8 | nt | 3 | 39 | nt | nt
CCOc1ccc(Nc2nnc(SCc3nc4ccccc4c(=O)[nH]3)s2)cc1 | 0 | 1 | 0 | 11 | nt | nt
CC(=O)N1CC(C(=O)Nc2ccc3c(c2)OCO3)Oc2ccccc21 (centres undefined) | 7 | nt | 1 | -12 | nt | nt
CCN(CC)c1ccc(/C=C2\NC(=O)NC2=O)cc1 | 3 | 27* | 6 | 22 | 36* | 50*
CCC(C)(C(=O)NC1CCCCC1)N(C(=O)Cc1cccs1)c1ccccc1 (centres undefined) | 1 | 68* | 0 | -2 | 3 | 8
O=C1C(Sc2ccccc2)=C[C@@]2(O)CC[C@@H](O)[C@]1(Sc1ccccc1)[C@H]2O | -1 | nt | 12 | nt | nt | nt
Cc1ccc(O)c(NC(=O)c2noc3c2CCCCC3)c1 | 2 | 25* | -13 | -4 | 0 | 4
Cc1c(C(=O)N2CCC(C)CC2)oc2ccc3c(c12)C(O)CC1(CCCCC1)O3 (centres undefined) | 5 | -4 | 5 | 4 | nt | nt
